ChEMBL document CHEMBL5360615, “Pharmacological and Physicochemical Properties Optimization for Dual-Target Dopamine D3 (D3R) and μ-Opioid (MOR) Receptor Ligands as Potentially Safer Analgesics” (J Med Chem, 2023)
The source made the active and inactive calls. The rule behind the calls is not given here.

Columns and labels:
[1] = biological target: Mu-type opioid receptor (Mus musculus) (UniProt P42866); assay: (§1) Partial agonist activity at SNAP-tagged mouse MOR transfected in HEK293T cells coexpressing wild type Galpha-i2, venus-tagged Gbeta-1 (156 to 239 residues), venus-tagged Ggamma2 (1 to 155 residues) and Rluc8 fused masGRK3ct assessed as Galpha-i2 activation at 10 uM using coelenterazine as substrate incubated for 40 mins by BRET based GPA assay relative to control; assay type: functional, cell-based; details: for Emax: filed as partial agonist
Chain of Mu-type opioid receptor (Mus musculus) (P42866 whole entry, the tested form may be a part): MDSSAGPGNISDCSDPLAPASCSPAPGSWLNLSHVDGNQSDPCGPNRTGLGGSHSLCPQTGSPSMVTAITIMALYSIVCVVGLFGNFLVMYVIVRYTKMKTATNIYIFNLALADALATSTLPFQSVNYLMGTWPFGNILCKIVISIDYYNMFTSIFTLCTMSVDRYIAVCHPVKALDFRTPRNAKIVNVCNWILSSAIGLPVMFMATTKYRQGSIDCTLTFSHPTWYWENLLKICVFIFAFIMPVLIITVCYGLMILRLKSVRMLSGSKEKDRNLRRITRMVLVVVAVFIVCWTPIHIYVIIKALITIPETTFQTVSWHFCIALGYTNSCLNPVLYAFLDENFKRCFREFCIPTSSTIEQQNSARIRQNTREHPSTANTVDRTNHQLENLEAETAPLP
Method in brief: (§2)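 HEK293T cells transiently transfected with BRET sensors (DNA:PEI 1:6), plated into poly-D-lysine plates and assayed 48 h post-transfection. Cells washed and held in D-PBS 30 min at 37 °C. Coelenterazine h 5 μM final; ligands 10 μM to 0.01 nM. At least three independent experiments in duplicate.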

D(3) dopamine receptor [2] = biological target: T1, D(3) dopamine receptor (Homo sapiens, UniProt P35462); assay: Displacement of [3H]N-methylspiperone from human D3R receptor expressed in HEK293T cell membrane assessed as inhibition constant incubated for 60 mins by MicroBeta scintillation counting method; assay type: cell membranes
T1 sequence (P35462 whole entry, the tested form may be a part): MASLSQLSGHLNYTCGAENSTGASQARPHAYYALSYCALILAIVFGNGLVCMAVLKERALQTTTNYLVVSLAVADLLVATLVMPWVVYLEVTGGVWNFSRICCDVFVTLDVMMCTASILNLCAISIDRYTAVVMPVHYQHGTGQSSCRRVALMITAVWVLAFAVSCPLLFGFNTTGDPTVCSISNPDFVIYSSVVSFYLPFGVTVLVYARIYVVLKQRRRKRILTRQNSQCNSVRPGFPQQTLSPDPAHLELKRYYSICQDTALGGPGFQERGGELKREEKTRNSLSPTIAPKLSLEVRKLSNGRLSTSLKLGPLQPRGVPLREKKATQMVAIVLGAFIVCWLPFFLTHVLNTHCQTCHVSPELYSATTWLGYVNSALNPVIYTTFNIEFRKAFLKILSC

Mu-type opioid receptor [3] = biological target: T2, Mu-type opioid receptor (Mus musculus, UniProt P42866); assay: (§3) Partial agonist activity at Rluc8 fused mouse MOR transfected in HEK293T cells assessed as Nb33 recruitment using coelenterazine as substrate incubated for 40 mins by BRET assay; assay type: functional, cell-based; method in brief: as §2
T2 sequence (P42866 whole entry, the tested form may be a part): as the sequence (P42866 whole entry, the tested form may be a part) above

[4] = biological target: Mu-type opioid receptor (Mus musculus) (UniProt P42866); assay: Partial agonist activity at Rluc8 fused mouse MOR transfected in HEK293T cells coexpressing wild type GRK2 assessed as arrestin-3 recruitment at 10 uM using coelenterazine as substrate incubated for 40 mins by BRET assay relative to control; assay type: functional, cell-based
Method in brief: (§4)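 HEK293T cells transiently transfected with BRET sensors (DNA:PEI 1:6), plated into poly-D-lysine plates and assayed 48 h post-transfection. Cells washed and held in D-PBS 30 min at 37 °C. Coelenterazine h 5 μM final; ligands 10 μM to 0.01 nM. […] At least three independent experiments in duplicate.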

[5] = biological target: Mu-type opioid receptor (Mus musculus) (UniProt P42866); assay: (§5) Partial agonist activity at Rluc8 fused mouse MOR transfected in HEK293T cells coexpressing wild type GRK2 assessed as arrestin-3 recruitment using coelenterazine as substrate incubated for 40 mins by BRET assay; assay type: functional, cell-based; method in brief: as §2
D(2) dopamine receptor = D(2) dopamine receptor (Homo sapiens, UniProt P14416); assay: Displacement of [3H]N-methylspiperone from human D2L receptor expressed in HEK293T cell membrane assessed as inhibition constant incubated for 60 mins by MicroBeta scintillation counting method; assay type: cell membranes
Chain of D(2) dopamine receptor (P14416 whole entry): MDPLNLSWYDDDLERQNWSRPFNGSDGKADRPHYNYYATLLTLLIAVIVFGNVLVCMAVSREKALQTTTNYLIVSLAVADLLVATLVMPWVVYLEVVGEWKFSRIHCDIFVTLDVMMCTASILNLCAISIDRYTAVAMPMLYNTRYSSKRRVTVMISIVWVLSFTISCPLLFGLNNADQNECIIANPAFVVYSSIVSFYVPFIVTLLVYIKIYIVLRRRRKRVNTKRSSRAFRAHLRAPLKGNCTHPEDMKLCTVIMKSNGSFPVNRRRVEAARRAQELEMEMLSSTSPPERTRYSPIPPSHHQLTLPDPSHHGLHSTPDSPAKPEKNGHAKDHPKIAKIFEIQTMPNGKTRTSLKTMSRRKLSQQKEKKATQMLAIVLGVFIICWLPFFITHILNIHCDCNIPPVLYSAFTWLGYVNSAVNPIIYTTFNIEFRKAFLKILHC

Mu-type opioid receptor [6] = biological target: T2, Mu-type opioid receptor; assay: as §1, with “activation” for “activation at 10 uM”, “assay” for “assay relative to control”; assay type: functional, cell-based; method in brief: as §2
D(3) dopamine receptor [7] = biological target: T1, D(3) dopamine receptor; assay: (§6) Antagonist activity at SNAP-tagged human D3R receptor transfected in HEK293T cells coexpressing wild type Galpha-oA, venus-tagged Gbeta-1 (156 to 239 residues), venus-tagged Ggamma2 (1 to 155 residues) and Rluc8 fused masGRK3ct assessed as Galpha-oA activation using coelenterazine as substrate incubated for 40 mins in presence of quinpirole by BRET based GPA assay; assay type: functional, cell-based
Mu-type opioid receptor [8] = biological target: Mu-type opioid receptor (Homo sapiens, UniProt P35372); assay: Displacement of [3H]-DAMGO from human MOR receptor expressed in HEK293T cell membrane assessed as inhibition constant incubated for 60 mins by MicroBeta scintillation counting method; assay type: cell membranes
Chain of Mu-type opioid receptor (Homo sapiens, UniProt P35372) (P35372 whole entry): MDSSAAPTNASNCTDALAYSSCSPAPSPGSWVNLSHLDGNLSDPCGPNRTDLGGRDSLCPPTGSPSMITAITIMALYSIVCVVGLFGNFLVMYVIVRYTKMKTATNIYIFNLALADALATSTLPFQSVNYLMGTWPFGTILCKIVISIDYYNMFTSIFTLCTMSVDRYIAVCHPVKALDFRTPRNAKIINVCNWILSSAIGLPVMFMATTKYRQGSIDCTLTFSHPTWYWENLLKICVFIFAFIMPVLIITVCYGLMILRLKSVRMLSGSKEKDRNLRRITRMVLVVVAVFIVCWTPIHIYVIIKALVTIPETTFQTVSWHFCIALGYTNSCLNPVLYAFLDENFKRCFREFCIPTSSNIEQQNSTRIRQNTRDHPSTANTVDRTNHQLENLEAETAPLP
Method in brief: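 HEK293 cells stably expressing human MOR, grown in DMEM with 10% FBS and hygromycin B; membranes prepared from confluent cells. Binding buffer 50 mM Tris, 5 mM MgCl2, pH 7.4. Nonspecific binding with 10 μM naloxone. 60 min at RT, then GF/C filtration.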

[9] = biological target: Mu-type opioid receptor (Mus musculus) (UniProt P42866); assay: Partial agonist activity at Rluc8 fused mouse MOR transfected in HEK293T cells assessed as Nb33 recruitment at 10 uM using coelenterazine as substrate incubated for 40 mins by BRET assay relative to control; assay type: functional, cell-based; method in brief: as §2
[10] = biological target: Mu-type opioid receptor (Mus musculus) (UniProt P42866); assay: Agonist activity at Rluc8 fused mouse MOR transfected in HEK293T cells coexpressing wild type GRK2 assessed as arrestin-3 recruitment at 10 uM using coelenterazine as substrate incubated for 40 mins by BRET assay relative to control; assay type: functional, cell-based; details: filed as agonist; method in brief: as §4
[11] = biological target: Mu-type opioid receptor (Mus musculus) (UniProt P42866); assay: Agonist activity at Rluc8 fused mouse MOR transfected in HEK293T cells assessed as Nb33 recruitment at 10 uM using coelenterazine as substrate incubated for 40 mins by BRET assay relative to control; assay type: functional, cell-based; details: filed as agonist; method in brief: as §4
D(3) dopamine receptor [12] = biological target: T1, D(3) dopamine receptor; assay: as §6, with “Partial agonist” for “Antagonist”, “mins” for “mins in presence of quinpirole”; assay type: functional, cell-based
Mu-type opioid receptor [13] = biological target: T2, Mu-type opioid receptor; assay: as §5; assay type: functional, cell-based; method in brief: as §2
[14] = biological target: Mu-type opioid receptor (Mus musculus) (UniProt P42866); assay: as §3; assay type: functional, cell-based; method in brief: as §2
[15] = biological target: Mu-type opioid receptor (Mus musculus) (UniProt P42866); assay: as §1, with “activation” for “activation at 10 uM”, “assay” for “assay relative to control”; assay type: functional, cell-based; method in brief: as §2

| Compound | Ki (D(3) dopamine receptor [2]) | Ki (D(2) dopamine receptor) | Ki (Mu-type opioid receptor [8]) | further results |
| --- | --- | --- | --- | --- |
| CN(C)C(=O)C(CCN1C[C@H](O)C[C@H]1CN1CCN(c2cccc(Cl)c2Cl)CC1)(c1ccccc1)c1ccccc1 | 247 nM | 1180 nM | 529 nM | Emax [1]: 73.6%; EC50 (Mu-type opioid receptor [3]): 3330 nM; Activity [4]: inactive; Activity [5]: inactive; EC50 (Mu-type opioid receptor [6]): 3450 nM; Activity (D(3) dopamine receptor [7]): inactive; Emax [9]: 12.7% |
| CCC1(CC)CC(OCCCNCc2cccc(Cl)c2Cl)(c2ccccn2)CCO1 (centres undefined) | 1180 nM | 13400 nM | 540 nM | – |
| C[C@@H](NC(=O)[C@@H](N)Cc1ccc(O)cc1)C(=O)NCC(=O)N(C)[C@@H](Cc1ccccc1)C(=O)NCCO | – | – | – | Emax [10]: 98.7%; Emax [11]: 98.5% |
| CC1CCC(CN2CCN(c3cccc(Cl)c3Cl)CC2)CN1CCC(C(=O)N(C)C)(c1ccccc1)c1ccccc1 (centres undefined) | 309 nM | 146 nM | 867 nM | – |
| CN(C)C(=O)C(CCN1C[C@H](O)C[C@H]1CN1CCN(c2cccc(C(F)(F)F)n2)CC1)(c1ccccc1)c1ccccc1 | 2700 nM | 4660 nM | 782 nM | – |
| CN(C)C(=O)C(CCN[C@@H]1C[C@H]1c1ccc(F)cc1)(c1ccccc1)c1ccccc1 (relative stereo) | – | – | 47 nM | – |
| CCC1(CC)CC(OCCCN2CCN(c3cccc(C(F)(F)F)n3)CC2)(c2ccccn2)CCO1 (centres undefined) | – | 1240 nM | 745 nM | – |
| Clc1cccc(N2CCN(CCCCNCCC3(c4ccccn4)CCOCC3)CC2)c1Cl | – | – | 1460 nM | – |
| CCc1cc(Cl)c(OC)c(N2CCN(Cc3cn(CCC(C(=O)N(C)C)(c4ccccc4)c4ccccc4)nn3)CC2)c1 | – | – | 2380 nM | – |
| Clc1cccc(N2CCN(CCCOC3(c4ccccn4)CCOCC3)CC2)c1Cl | – | – | 1750 nM | – |
| CN(C)C(=O)C(CCN1CCN(c2cccc(C(F)(F)F)n2)CC1)(c1ccccc1)c1ccccc1 | – | – | 1.23 nM | – |
| CN(C)C(=O)C(CCN1CCN(c2nsc3ccccc23)CC1)(c1ccccc1)c1ccccc1 | – | 465 nM | 0.364 nM | – |
| COc1ccc([C@@H]2C[C@H]2NCCC(C(=O)N(C)C)(c2ccccc2)c2ccccc2)cc1 (relative stereo) | – | – | 81.8 nM | – |
| CN(C)C(=O)C(CCN1C[C@H](O)C[C@H]1C(=O)NCCCCN1CCN(c2cccc(Cl)c2Cl)CC1)(c1ccccc1)c1ccccc1 | – | – | 564 nM | EC50 (Mu-type opioid receptor [6]): 1810 nM |
| FC(F)(F)c1cccc(N2CCN(CCC3(c4ccccn4)CCOC4(CCCC4)C3)CC2)n1 (centres undefined) | 734 nM | 5430 nM | 166 nM | – |
| CN(C)C(=O)C(CCN1C[C@H](O)C[C@H]1C(=O)NCCCCN1CCN(c2cccc(C(F)(F)F)n2)CC1)(c1ccccc1)c1ccccc1 | – | – | 791 nM | EC50 (Mu-type opioid receptor [6]): 470 nM |
| CN(C)C(=O)C(CCN1CCC(CCN2CCN(c3cccc(Cl)c3Cl)CC2)C1)(c1ccccc1)c1ccccc1 (centres undefined) | 20.2 nM | 117 nM | 23.5 nM | Emax [1]: 85.4%; EC50 (D(3) dopamine receptor [12]): 41.7 nM; EC50 (Mu-type opioid receptor [3]): 658 nM; Emax [4]: 10.5%; EC50 (Mu-type opioid receptor [13]): 470 nM; EC50 (Mu-type opioid receptor [6]): 158 nM; Emax [9]: 14.6% |
| CN(C)C(=O)C(CCN1C[C@H](F)C[C@H]1C(=O)NCCCCN1CCN(c2nsc3ccccc23)CC1)(c1ccccc1)c1ccccc1 | 53 nM | 322 nM | 146 nM | Activity [1]: inactive; Activity [14]: inactive; Activity [4]: inactive; Activity [5]: inactive; Activity [15]: inactive; EC50 (D(3) dopamine receptor [7]): 90.9 nM; IC50 (D(3) dopamine receptor [7]): 91.2 nM; Emax [9]: inactive |
